Experimental data taken from ChEMBL document CHEMBL1150261, “Ring size in octreotide amide modulates differently agonist versus antagonist binding affinity and selectivity” (J Med Chem, 2008).
Calls of active or inactive are those of the source. The calls are words filed in the database; no cut-off is given here.

Tests used:
[1] = molecular target: T1, Somatostatin receptor type 2 (Homo sapiens, UniProt P30874); assay: Agonist activity at T7-tagged human sst2 receptor expressed in HEK293 cells at 100 to 10000 nM; type: functional, cell-based
T1 sequence (P30874 whole entry): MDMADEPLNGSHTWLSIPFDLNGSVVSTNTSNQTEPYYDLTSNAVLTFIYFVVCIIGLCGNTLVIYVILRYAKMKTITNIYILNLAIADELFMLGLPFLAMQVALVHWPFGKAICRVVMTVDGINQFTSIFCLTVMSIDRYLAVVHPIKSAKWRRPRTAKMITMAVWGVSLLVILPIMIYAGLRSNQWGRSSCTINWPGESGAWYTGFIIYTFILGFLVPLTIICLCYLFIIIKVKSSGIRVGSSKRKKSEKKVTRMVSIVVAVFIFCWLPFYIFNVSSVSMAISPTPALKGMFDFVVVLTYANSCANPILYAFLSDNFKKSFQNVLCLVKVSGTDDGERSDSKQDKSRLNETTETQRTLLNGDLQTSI
Summary of the method: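 Immunofluorescence microscopy internalization in HEK-sst2 cells. Agonist mode: peptides at 100 nM to 10,000 nM. Antagonist mode: 100 nM [Tyr3]-octreotide with 100-fold excess of peptide. Treatment 30 min at 37 °C, 5% CO2 in growth medium, then staining with polyclonal sst2-specific R2-88 antibody; n ≥ 2.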

[2] = molecular target: Somatostatin receptor type 5 (Homo sapiens, UniProt P35346); assay: Displacement of [125I]-[Leu8, DTrp22, Tyr25]SRIF28 from human sst5 receptor expressed in CHOK1 cells by autoradiography; type: cell-based, CHO-K1
Somatostatin receptor type 5, sequence (P35346 whole entry): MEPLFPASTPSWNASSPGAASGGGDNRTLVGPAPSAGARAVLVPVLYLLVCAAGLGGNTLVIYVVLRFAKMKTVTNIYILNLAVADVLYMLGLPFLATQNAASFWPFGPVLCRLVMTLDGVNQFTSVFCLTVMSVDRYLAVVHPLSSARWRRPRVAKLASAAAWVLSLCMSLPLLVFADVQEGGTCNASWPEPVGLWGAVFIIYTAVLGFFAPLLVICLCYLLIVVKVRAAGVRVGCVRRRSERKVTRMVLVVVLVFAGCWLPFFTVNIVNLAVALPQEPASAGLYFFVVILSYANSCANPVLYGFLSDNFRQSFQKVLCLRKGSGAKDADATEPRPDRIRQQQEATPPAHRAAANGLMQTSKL

[3] = molecular target: Somatostatin receptor type 3 (Homo sapiens, UniProt P32745); assay: Displacement of [125I]-[Leu8, DTrp22, Tyr25]SRIF28 from human sst3 receptor expressed in chinese hamster CCL39 cells by autoradiography; type: cell-based
Somatostatin receptor type 3, sequence (P32745 whole entry): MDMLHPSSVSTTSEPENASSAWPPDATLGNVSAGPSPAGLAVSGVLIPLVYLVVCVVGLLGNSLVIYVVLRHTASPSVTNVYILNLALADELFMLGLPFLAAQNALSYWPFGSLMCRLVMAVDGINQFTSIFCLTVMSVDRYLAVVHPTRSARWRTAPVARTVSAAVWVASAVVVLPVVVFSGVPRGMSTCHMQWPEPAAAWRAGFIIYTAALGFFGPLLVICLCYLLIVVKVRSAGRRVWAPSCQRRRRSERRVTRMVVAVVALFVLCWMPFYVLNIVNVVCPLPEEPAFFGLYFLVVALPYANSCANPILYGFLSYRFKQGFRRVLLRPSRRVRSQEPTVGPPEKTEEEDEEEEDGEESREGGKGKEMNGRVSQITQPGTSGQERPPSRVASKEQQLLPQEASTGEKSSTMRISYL

[4] = molecular target: T1, Somatostatin receptor type 2; assay: Displacement of [125I]-[Leu8, DTrp22, Tyr25]SRIF28 from human sst2 receptor expressed in chinese hamster CCL39 cells by autoradiography; type: cell-based
[5] = molecular target: Somatostatin receptor type 1 (Homo sapiens, UniProt P30872); assay: Displacement of [125I]-[Leu8, DTrp22, Tyr25]SRIF28 from human sst1 receptor expressed in CHOK1 cells by autoradiography; type: cell-based, CHO-K1
Somatostatin receptor type 1, sequence (P30872 whole entry): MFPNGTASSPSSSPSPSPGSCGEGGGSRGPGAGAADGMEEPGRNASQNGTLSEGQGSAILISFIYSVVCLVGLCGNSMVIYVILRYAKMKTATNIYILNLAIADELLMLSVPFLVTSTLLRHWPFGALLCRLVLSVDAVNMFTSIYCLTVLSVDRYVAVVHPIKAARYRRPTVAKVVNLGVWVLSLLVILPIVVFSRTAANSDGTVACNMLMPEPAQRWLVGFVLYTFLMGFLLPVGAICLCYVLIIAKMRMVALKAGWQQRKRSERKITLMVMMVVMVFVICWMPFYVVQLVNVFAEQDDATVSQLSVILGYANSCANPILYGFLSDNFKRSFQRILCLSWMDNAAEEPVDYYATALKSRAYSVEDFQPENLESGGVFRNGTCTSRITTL

[6] = molecular target: Somatostatin receptor type 4 (Homo sapiens, UniProt P31391); assay: Displacement of [125I]-[Leu8, DTrp22, Tyr25]SRIF28 from human sst4 receptor expressed in chinese hamster CCL39 cells by autoradiography; type: cell-based
Somatostatin receptor type 4, sequence (P31391 whole entry): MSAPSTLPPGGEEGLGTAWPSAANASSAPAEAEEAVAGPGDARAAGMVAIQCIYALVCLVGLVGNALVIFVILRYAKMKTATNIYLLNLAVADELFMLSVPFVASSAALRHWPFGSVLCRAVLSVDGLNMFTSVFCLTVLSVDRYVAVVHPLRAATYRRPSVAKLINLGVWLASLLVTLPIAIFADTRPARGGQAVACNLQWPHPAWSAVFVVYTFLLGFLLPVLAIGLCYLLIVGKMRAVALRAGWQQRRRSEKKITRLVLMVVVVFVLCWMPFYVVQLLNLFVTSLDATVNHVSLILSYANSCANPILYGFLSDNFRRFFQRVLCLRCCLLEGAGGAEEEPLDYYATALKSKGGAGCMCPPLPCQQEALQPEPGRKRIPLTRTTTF

Row | SMILES | Activity [1] | IC50 [2] | IC50 [3] | IC50 [4] | IC50 [5] | IC50 [6]
1 | C[C@@H](O)[C@H](NC(=O)[C@H]1CCSSCC[C@@H](NC(=O)[C@H](N)Cc2ccccc2)C(=O)N[C@@H](Cc2ccccc2)C(=O)N[C@H](Cc2c[nH]c3ccccc23)C(=O)N[C@@H](CCCCN)C(=O)N[C@@H]([C@@H](C)O)C(=O)N1)C(N)=O | Active |  |  |  |  | 
2 | C[C@@H](O)[C@H](NC(=O)[C@@H]1NC(=O)[C@H]([C@@H](C)O)NC(=O)[C@H](CCCCN)NC(=O)[C@@H](Cc2c[nH]c3ccccc23)NC(=O)[C@H](Cc2ccccc2)NC(=O)[C@H](NC(=O)[C@H](N)Cc2ccccc2)SS1)C(N)=O |  | > 1000 nM | > 1000 nM | 337 nM | > 1000 nM | 214 nM

Other lines, results leading:

Row | Activity [1] | IC50 [2] | IC50 [3] | IC50 [4] | IC50 [5] | IC50 [6] | SMILES
3 |  | 199 nM | 359 nM | 267 nM | 763 nM | 174 nM | C[C@@H](O)[C@@H]1NC(=O)[C@H](CCCCN)NC(=O)[C@@H](Cc2c[nH]c3ccccc23)NC(=O)[C@H](Cc2ccc(O)cc2)NC(=O)[C@H](NC(=O)[C@@H](N)Cc2ccc(Cl)cc2)CCSSCC[C@@H](C(=O)N[C@@H](Cc2ccc3ccccc3c2)C(N)=O)NC1=O
4 |  | 109 nM | 452 nM | 4.9 nM | > 1000 nM | 115 nM | C[C@@H](O)[C@H](NC(=O)[C@@H]1CCSSCC[C@H](NC(=O)[C@H](N)Cc2ccccc2)C(=O)N[C@@H](Cc2ccccc2)C(=O)N[C@H](Cc2c[nH]c3ccccc23)C(=O)N[C@@H](CCCCN)C(=O)N[C@@H]([C@@H](C)O)C(=O)N1)C(N)=O
5 | Active |  | 39 nM | 1.9 nM | > 1000 nM | > 1000 nM | C[C@@H](O)[C@H](NC(=O)[C@@H]1CSSC[C@H](NC(=O)[C@H](N)Cc2ccccc2)C(=O)N[C@@H](Cc2ccccc2)C(=O)N[C@H](Cc2c[nH]c3ccccc23)C(=O)N[C@@H](CCCCN)C(=O)N[C@@H]([C@@H](C)O)C(=O)N1)C(N)=O
